From PubChem BioAssay
Calls of active or inactive are those of the source.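 The calls were made as follows, unless noted: active = viability at or below 30% in both replicate assays; inconclusive = viability at or below 30% in just one of the two assays; inactive = the rest.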

How the values were obtained:
[1] = reducers of endogenous Her2 protein level, primary screen, SKBR3 breast tumor cells, AlphaScreen, ATP viability (AID 461;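 active = Her2 level under about 52% in both replicate screens, with viability over 70% of control, limit read from the data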;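 as to Her2 level: lower value means less Her2 protein in the cells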;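 as to viability: percent of carrier control wells set as 100% viability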); settings: 18-24 h, measured here: SKBR3 viability, ATP luminescence, at 10 µM
[2] = target: Receptor tyrosine-protein kinase erbB-2 (Homo sapiens) (UniProt P04626); assay: as above; settings: 18-24 h, at 10 µM, stronger effect = lower value
[3] = SK-BR-3 cell growth inhibitors, pilot screen, 24 h, human (AID 572;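 active = viability at or below 10% of carrier control in both of two separate runs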;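 also: compound exposure lasted between 18 and 24 h rather than exactly 24 h; 100% = carrier-treated control wells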); settings: SK-BR-3 viability, CellTiter-Glo luminescence, at 10 µM, stronger effect = lower value
[4] = HUVEC growth inhibition – cell-based, human, primary screen (AID 575); settings: HUVEC proliferation, CellTiter-Glo luminescence, 72 h; at 10 µM; stronger effect = lower value;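 also: 100% = median of untreated cell wells with 0.1% DMSO on each plate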
Method in brief: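 Test system: HUVEC primary cells. Quantity: 1250 endothelial cells in each well. Dosing: single-point 10 µM, DMSO 0.1% final. Incubation: 72 h treatment at 37 °C. Measured by: CTG luminescence. Control set: DMSO cell controls and MePR drug controls. Plate: collagen-coated 384-well format.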

[5] = growth inhibitors of H69AR lung tumor, primary screen, human, duplicate replicates (AID 580;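 active = viability at or under a set limit in both replicates, limit being median viability minus 3 SD, cut at about 48% in these data, passing the limit was not always enough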;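 also: 100% = mean luminescence of untreated wells and 0% = no signal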); settings: H69AR lung tumor cells viability, ATP luminescence, 72 h; at 10 µM; stronger effect = lower value
[6] = reversal of MRP1-mediated doxorubicin resistance, pilot screen, H69AR cells, doxorubicin co-treatment (AID 601;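 active = viability loss from added drug above about 55%, and viability with drug at most 40%, in both replicates, limit read from the data, passing the limit was not always enough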); settings: CellTiter-Glo, 72 h, at 10 µM; for differential viability (reversal): stronger effect = higher value
[7] = 384-well plate pilot, post-Golgi transport modulator project, inhibition of yeast transport mutant growth (AID 636; in the data active = inhibition above about 31%); settings: absorbance 615 nm, about 18 h, stronger effect = higher value
[8] = growth suppression of yeast trafficking mutant, preliminary HTS, modulators of trafficking downstream of Golgi apparatus project, 1536-format plate, OD 615 nm (AID 637; in the data active = inhibition above about 30%); settings: yeast transport mutant growth, absorbance 615 nm, 18 h; stronger effect = higher value
[9] = H69AR cells + 2 uM doxorubicin, measured here: viability with 2 uM doxorubicin, stronger effect = lower value
[10] = H69AR cells, compound alone cytotoxicity

Receptor tyrosine-protein kinase erbB-2 (Homo sapiens), sequence (P04626 whole entry, looked up): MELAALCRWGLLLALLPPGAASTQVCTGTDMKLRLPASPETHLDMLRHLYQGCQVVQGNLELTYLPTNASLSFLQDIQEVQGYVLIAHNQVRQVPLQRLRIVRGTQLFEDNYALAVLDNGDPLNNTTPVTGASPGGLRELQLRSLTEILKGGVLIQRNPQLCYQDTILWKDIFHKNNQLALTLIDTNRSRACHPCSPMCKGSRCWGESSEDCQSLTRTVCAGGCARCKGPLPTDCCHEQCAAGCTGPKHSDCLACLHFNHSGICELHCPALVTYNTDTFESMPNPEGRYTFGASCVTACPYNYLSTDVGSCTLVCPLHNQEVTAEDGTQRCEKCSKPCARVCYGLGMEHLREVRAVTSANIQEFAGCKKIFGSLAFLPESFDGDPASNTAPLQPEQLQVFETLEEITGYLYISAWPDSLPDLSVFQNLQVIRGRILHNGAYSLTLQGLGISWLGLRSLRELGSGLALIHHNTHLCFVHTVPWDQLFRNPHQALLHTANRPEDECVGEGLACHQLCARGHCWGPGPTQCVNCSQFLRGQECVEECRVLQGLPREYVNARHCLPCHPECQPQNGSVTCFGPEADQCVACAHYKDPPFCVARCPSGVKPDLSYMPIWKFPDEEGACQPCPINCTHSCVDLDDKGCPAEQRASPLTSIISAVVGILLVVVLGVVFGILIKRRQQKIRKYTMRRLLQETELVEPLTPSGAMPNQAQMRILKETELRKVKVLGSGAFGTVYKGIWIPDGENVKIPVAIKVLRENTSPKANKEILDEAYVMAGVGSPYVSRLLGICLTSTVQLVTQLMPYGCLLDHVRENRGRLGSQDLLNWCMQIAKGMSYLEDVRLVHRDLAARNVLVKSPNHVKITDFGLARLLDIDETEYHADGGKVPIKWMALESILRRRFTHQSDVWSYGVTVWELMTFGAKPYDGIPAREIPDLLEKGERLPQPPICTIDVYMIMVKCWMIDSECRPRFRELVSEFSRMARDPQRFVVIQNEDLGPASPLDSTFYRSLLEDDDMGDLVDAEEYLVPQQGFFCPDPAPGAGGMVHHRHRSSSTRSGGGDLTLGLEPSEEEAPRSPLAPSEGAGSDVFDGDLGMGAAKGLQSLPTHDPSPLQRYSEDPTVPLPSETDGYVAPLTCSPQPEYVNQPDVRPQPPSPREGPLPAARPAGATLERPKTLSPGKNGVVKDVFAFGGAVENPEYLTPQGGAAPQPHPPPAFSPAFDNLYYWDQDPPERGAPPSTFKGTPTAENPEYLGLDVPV

SMILES | viability [1] [%] | Her2 level [2] | viability [3] | viability [4] | viability [5] | differential viability (reversal) ([6]; H69AR cells + 2 uM doxorubicin) | viability [6, 9] [%] | viability [6, 10] [%] | inhibition [7] | inhibition [8]
CCOC(=O)CNC(=O)c1c(C)nn(-c2ccccc2)c1Cl | 98.5 | 86.5% (inactive) | 98.5% (inactive) | 96.2% (inactive) | 90% (inactive) | -0.915% (inactive) | 90.9 | 90 | -2.63% (inactive) | -7.27% (inactive)
CC(=O)OC1c2ccccc2C(=O)N1c1ccccc1C (stereo not given) | 100 | 106% (inactive) | 100% (inactive) | 99.9% (inactive) | 105% (inactive) | 14.2% (inactive) | 91.2 | 105 | 0.64% (inactive) | 0.83% (inactive)
COc1ccc(C2=NO[C@@H]3C(=O)N(c4ccc5c(c4)OCCO5)C(=O)[C@H]23)cc1OC | 85 | 112% (inactive) | 85% (inactive) | 81.7% (inactive) | 80.3% (inactive) | -6.85% (inactive) | 87.1 | 80.3 | 2.34% (inactive) | -5.08% (inactive)
Cc1ccccc1N1OC2C(=O)N(c3ccc(F)cc3)C(=O)C2C1c1ccccn1 (stereo not given) | 130 | 116% (inactive) | 130% (inactive) | 115% (inactive) | 91.4% (inactive) | 9.9% (inactive) | 81.5 | 91.4 | -5.58% (inactive) | -2.86% (inactive)
C=CCSC1=C(C#N)C(c2ccccc2Cl)CC(=O)N1 (stereo not given) | 72 | 85.5% (inactive) | 72% (inactive) | 103% (inactive) | 96.5% (inactive) | 1.45% (inactive) | 95.1 | 96.5 | 0.27% (inactive) | -2.26% (inactive)
CCN1CCCC1CN=Cc1c(O)n(-c2ccccc2)c(=O)c2ccccc12 (stereo not given) | 82 | 106% (inactive) | 82% (inactive) | 96.9% (inactive) | 92.9% (inactive) | -2.08% (inactive) | 95 | 92.9 | -6.89% (inactive) | -2.54% (inactive)
CCC(=O)N1CCc2cc(S(=O)(=O)CCC(=O)Nc3c(C)n(C)n(-c4ccccc4)c3=O)ccc21 | 96 | 104% (inactive) | 96% (inactive) | 89.8% (inactive) | 94% (inactive) | 6.7% (inactive) | 87.3 | 94 | -2.93% (inactive) | -10.7% (inactive)
COC(=O)c1ccc(-c2sc3nc(N4CCOCC4)c4c(c3c2N)CCCC4)o1 | 108 | 104% (inactive) | 108% (inactive) | 74.4% (inactive) | 91% (inactive) | -1.13% (inactive) | 92.2 | 91 | -4% (inactive) | 27.3% (inactive)
COc1ccc(S(=O)(=O)N2CCN(C3CCCCCCC3)CC2)cc1 | 87.5 | 89.5% (inactive) | 87.5% (inactive) | 106% (inactive) | 93.9% (inactive) | -6.63% (inactive) | 100 | 93.9 | -2.11% (inactive) | -0.98% (inactive)
O=C(c1ccc(Cl)cc1)C1CCN(C(=O)NC2CCCCC2)CC1 | 92 | 92% (inactive) | 92% (inactive) | 101% (inactive) | 101% (inactive) | 14% (inactive) | 87 | 101 | -4.8% (inactive) | -7.26% (inactive)
O=C(c1cc2n(n1)C(C(F)(F)F)CC(c1ccc(Cl)cc1)N2)N1CCCC1 (stereo not given) | 86.5 | 68% (inactive) | 86.5% (inactive) | 82.1% (inactive) | 90.9% (inactive) | -0.385% (inactive) | 91.3 | 90.9 | -6.84% (inactive) | 3.17% (inactive)
CCOC(=O)C(C)On1c(SC(C)C(=O)OCC)nc2ccccc2c1=O (stereo not given) | 131 | 102% (inactive) | 131% (inactive) | 93.4% (inactive) | 82.1% (inactive) | -19.7% (inactive) | 102 | 82.1 | -3.68% (inactive) | -6.61% (inactive)
Cc1cc(=O)n(-c2ccc3ccccc3n2)[nH]1 | 105 | 101% (inactive) | 105% (inactive) | 53.6% (inactive) | 73.4% (inactive) | -2.73% (inactive) | 76.2 | 73.4 | -5.73% (inactive) | 11.1% (inactive)
CCC(OC(=O)c1cccs1)C(=O)NCc1ccco1 (stereo not given) | 103 | 93% (inactive) | 103% (inactive) | 98.6% (inactive) | 91.4% (inactive) | 9.38% (inactive) | 82 | 91.4 | -2.86% (inactive) | 1.97% (inactive)
CCOc1ncccc1C(=O)OCC(=O)N1CC(=O)Nc2ccccc21 | 87 | 97% (inactive) | 87% (inactive) | 100% (inactive) | 99.7% (inactive) | 2.01% (inactive) | 97.7 | 99.7 | -0.78% (inactive) | -4.92% (inactive)
CCOC(=O)c1cnc(-n2cc(C)cn2)nc1Nc1ccccc1OC | 92.5 | 94% (inactive) | 92.5% (inactive) | 80.8% (inactive) | 60.8% (inactive) | -8.94% (inactive) | 69.8 | 60.8 | -4.55% (inactive) | -4.13% (inactive)
COc1ccc2cc(CN(Cc3ccco3)C(c3nnnn3C3CCCCC3)C(C)C)c(=O)[nH]c2c1 (stereo not given) | 100 | 83% (inactive) | 100% (inactive) | 47.1% (inactive) | 33.1% (active) | 7.31% (inactive) | 25.8 | 33.1 | -0.54% (inactive) | -4.59% (inactive)
CCN(CC)CCCC1(CN)OCCc2ccccc21 (stereo not given) | 98.5 | 88.5% (inactive) | 98.5% (inactive) | 93.3% (inactive) | 83.8% (inactive) | -18.9% (inactive) | 103 | 83.8 | -0.39% (inactive) | 23.8% (inactive)
O=C1C(Cl)=C(N2CCCCC2)C(=O)N1c1ccccc1Cl | 106 | 79.5% (inactive) | 106% (inactive) | 89.7% (inactive) | 81.8% (inactive) | 1.39% (inactive) | 80.4 | 81.8 | -2.6% (inactive) | 2.95% (inactive)
CC(C)(Oc1ccc(Cl)cc1)C(=O)NC1CCSC1=O (stereo not given) | 101 | 104% (inactive) | 101% (inactive) | 90.3% (inactive) | 114% (inactive) | 19.5% (inactive) | 94.6 | 114 | 0.27% (inactive) | -9.52% (inactive)
Cc1ccc(S(=O)(=O)N2CCN(C(=O)CN3C(=O)NC4(CCOc5ccccc54)C3=O)CC2)cc1 (stereo not given) | 98.5 | 108% (inactive) | 98.5% (inactive) | 102% (inactive) | 101% (inactive) | 1.57% (inactive) | 99.8 | 101 | 4.08% (inactive) | -1.09% (inactive)
COc1ccc(S(=O)(=O)N2CCN(CC(=O)Nc3ccc(F)c(F)c3)CC2)cc1 | 88.5 | 86% (inactive) | 88.5% (inactive) | 75.6% (inactive) | 91.1% (inactive) | -2.83% (inactive) | 93.9 | 91.1 | -1.73% (inactive) | -1.94% (inactive)
CCCn1c(=O)c2ccccc2n2c(SCc3cc(=O)n4ccsc4n3)nnc12 | 79.5 | 90.5% (inactive) | 79.5% (inactive) | 104% (inactive) | 82.1% (inactive) | 14.6% (inactive) | 67.6 | 82.1 | -1.18% (inactive) | -12.1% (inactive)
Cc1nn(-c2ccc(F)cc2)c2sc(C(=O)OCC(=O)N3CCC(C)CC3)cc12 | 93 | 102% (inactive) | 93% (inactive) | 76.8% (inactive) | 102% (inactive) | 9.16% (inactive) | 92.6 | 102 | -3.87% (inactive) | -5.81% (inactive)
COc1ccc(-c2noc(-c3cc(Cl)ccc3Cl)n2)cc1OC | 122 | 78% (inactive) | 122% (inactive) | 94.9% (inactive) | 107% (inactive) | 18.4% (inactive) | 88.1 | 107 | -2.67% (inactive) | -4.52% (inactive)
Cn1c2ccccc2c2ncn(CCCN3CCOCC3)c(=O)c21 | 89 | 93% (inactive) | 89% (inactive) | 101% (inactive) | 94.6% (inactive) | 1.77% (inactive) | 92.9 | 94.6 | -7.6% (inactive) | -7.94% (inactive)
Cc1ccccc1C(=O)NC1CCN(CC(=O)Nc2nccs2)CC1 | 92.5 | 96% (inactive) | 92.5% (inactive) | 88.8% (inactive) | 97.8% (inactive) | 11.6% (inactive) | 86.2 | 97.8 | -0.67% (inactive) | 5.08% (inactive)
O=C(CP(=O)(CO)CO)c1ccc(Cl)cc1 | 100 | 95% (inactive) | 100% (inactive) | 100% (inactive) | 101% (inactive) | 8.5% (inactive) | 92.3 | 101 | -0.26% (inactive) | -2.18% (inactive)
